SIRT5 inh = blocks human SIRT5 desuccinylation of peptide; Purified SirT5, succinyl-peptide AMC, trypsin-coupled fluorescence; inhibition, % at 15 µM; 330,000 tested, 1.1% active; in the data active = inhibition above about 15%
Target sequence (Q9NXA8 whole entry, looked up): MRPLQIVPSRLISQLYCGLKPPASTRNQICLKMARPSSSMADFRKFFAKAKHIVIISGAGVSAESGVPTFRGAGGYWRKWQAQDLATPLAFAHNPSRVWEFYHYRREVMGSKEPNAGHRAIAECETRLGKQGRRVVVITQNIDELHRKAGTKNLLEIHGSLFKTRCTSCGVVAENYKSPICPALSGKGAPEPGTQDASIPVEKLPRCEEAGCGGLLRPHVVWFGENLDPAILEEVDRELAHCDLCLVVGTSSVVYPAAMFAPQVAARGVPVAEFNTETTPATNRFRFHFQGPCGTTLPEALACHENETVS
FN deposit inh = fibronectin deposition inhibition; AH1F fibroblasts, Alexa488-fibronectin deposition fluorescence, overnight; inhibition, % at 12.6 µM; 350,000 tested, 0.086% active; AID 743247;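 active = mean inhibition across replicates of 30% or more, regardless of how many single replicates reach that level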
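Test system: AH1F fibroblast monolayer depositing Alexa488-labelled fibronectin into matrix. Input: 10000 cells per well. Technique: fluorescence, ex 485 nm, em 525 nm. Buffer or medium: DMEM plus 2% serum, read in PBS. Timing: 1 h cell adhesion before compound, then overnight fibronectin incubation. Compound: single dose, pinned. Read-out basis: inhibition from reduced deposited-fibronectin fluorescence.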
ARNT-TACC3 inh = disruptors of human ARNT/TACC3 interaction; AID 623870; 390,000 tested, 0.66% active; AlphaScreen His-ARNT PAS-B/GST-TACC3 binding, luminescence; TACC3 fragment carries E629A point mutation; Q9Y6A5; inhibition, % at 9.99 µM;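 active = mean inhibition of replicates at least 50% and at least half of replicates each reaching 50%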
DENV2 CPE = inhibitors of DENV2 cytopathic effect; CPE inhibition, % at 9.99 µM; 350,000 tested, 1.7% active; AID 651640; DENV2-infected cells, cytopathic effect rescue, plate reader; in the data active = CPE inhibition above about 20%, passing the limit was not always enough; tested in BHK-21 cells
Xi reactivation = X-chromosome reactivation activator | XiGFP mouse fibroblasts, % GFP-positive cells imaging, 3 d; cells co-treated with 5-aza-dC sensitizer; scaled so ellipticine positive control = 100% | activation, % at 7.58 µM | 360,000 tested, 0.055% active | AID 743238;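 active = mean normalized replicate activation at least 10% and every replicate at or above 10%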
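Assay system – SV40-immortalized XiGFP fibroblast cells, line 68-5-11 · Buffer or medium – DMEM supplemented with 5-aza-dC as sensitizing agent · Dosing – one concentration, pinned · Benchmarks – positive control ellipticine, 6 µM final · Times – 3 days compound exposure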
FGF22 binding = binders of recombinant human FGF22 by thermal shift; AID 651658; activity (Tm shift, normalised), % at 9.99 µM; 340,000 tested, 1.5% active; Q9HCT0; SYPRO orange fluorescence; percent of sucrose octasulfate shift, DMSO zero;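 active = mean Tm shift, scaled 0 neutral to 100 positive control, at about 1.3% or above, every replicate too, limit read from the data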
Target sequence (Q9HCT0 whole entry, looked up): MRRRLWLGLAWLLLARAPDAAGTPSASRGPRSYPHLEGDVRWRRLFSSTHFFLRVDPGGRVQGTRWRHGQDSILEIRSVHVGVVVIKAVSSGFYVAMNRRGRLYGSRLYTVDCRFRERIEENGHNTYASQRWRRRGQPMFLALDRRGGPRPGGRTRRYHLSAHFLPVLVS
Large screens that a line does not name were inactive; ! = not active in a repeat. Most compounds without a hit are left out; they make up all but 3.8% or so of the library.

C[C@@H]1CN([C@@H](C)CO)C(=O)c2cc(C3=CCCC3)cnc2O[C@@H]1CN(C)Cc1ccccc1	none
CC=Cc1ccc2n(c1=O)C[C@H]1[C@H](CO)[C@@H](C(=O)NC3Cc4ccccc4C3)[C@@H]2N1C(C)=O (mixture of isomers)	none (no result: FN deposit inh)
O=C(NC1CCCCC1)c1cccc2c1C(=O)c1ccc(N3CCCC3)cc1S2(=O)=O	none (no result: SIRT5 inh, DENV2 CPE)
Cc1ccc(NC(=S)Nc2cccc3cnccc23)cc1C	none
COc1cc(CNCCN2CCOCC2)ccc1OCC(=O)NC(C)(C)C	FGF22 binding 43
COCCn1c(SCC(=O)Nc2ccc(F)cc2)nc2c([nH]c3ccccc32)c1=O	none
O=S(=O)(c1ccccc1)N1CCCCN2[C@H](C1)[C@@H](c1ccc(C#CC3CCCC3)cc1)[C@@H]2CO	SIRT5 inh 15.3
Cc1ccc(S(=O)(=O)Nc2ccc3c(c2)C(=O)N([C@@H](C)CO)C[C@H](C)[C@H](CN(C)C(=O)CCC(F)(F)F)OCCCC[C@H](C)O3)cc1	SIRT5 inh 17 (no result: FGF22 binding)
CN(C)C(=O)c1ccc(-c2cccc(-c3nc(C(=O)N(C)C)cc4c3[C@@H](CCO)N([S@](=O)C(C)(C)C)C4)c2)cc1	none
c1ccc(-n2cc(CN3CCC(N4CCOCC4)CC3)c(-c3ccc4c(c3)OCO4)n2)cc1	none
COc1ccc(C2Nc3ccccc3NC3=C2C(=O)CC(C)(C)C3)cc1O (centres undefined)	ARNT-TACC3 inh 46.7
Cc1c(C)c2c(OCC(=O)N3CCC(C(=O)O)CC3)cc3c(c2oc1=O)CCC(C)(C)O3	ARNT-TACC3 inh 45.1 (no result: SIRT5 inh, FN deposit inh, DENV2 CPE, Xi reactivation, FGF22 binding)
C[C@H](CO)N1C[C@H](C)[C@@H](CN(C)C(=O)Nc2ccccc2)OCCCC[C@H](C)Oc2ccc(NC(=O)Nc3ccc(F)cc3)cc2C1=O	none (no result: FN deposit inh)
[N-]=C=C1C(=S)NC(=O)[C@H]([n+]2ccccc2)[C@H]1c1ccc(Cl)cc1	SIRT5 inh 34
O=C(Cc1cccnc1)N1CC[C@H]2[C@H](CO)Nc3ccc(C#Cc4cccc(F)c4)cc3[C@H]21	DENV2 CPE 62.5 (no result: ARNT-TACC3 inh, FGF22 binding)
Cc1c(Cl)cnc(NC(=O)COC(=O)CCC(=O)c2cccs2)c1Cl	FGF22 binding 43.2 (no result: ARNT-TACC3 inh)
O=C(N/N=C/c1ccccc1)c1cccc2ccccc12	none
Cc1ccnc(NC(=O)c2ccc(Cl)cc2Cl)n1	FGF22 binding 43 (no result: ARNT-TACC3 inh)
CC(C)(C)[C@H]1C=C(C(=O)N2CCOCC2)O[C@@H](OCc2ccc(CO)cc2)C1	DENV2 CPE 35.7!
O=C(C[n+]1ccccc1)N/N=C/c1ccc(Br)cc1	none
COC(=O)c1ccc(CN2CC(=O)N3[C@H](CO)[C@H](c4ccc(Br)cc4)[C@H]3C2)cc1	none (no result: ARNT-TACC3 inh)
Cc1noc(C)c1S(=O)(=O)Nc1ccc2c(c1)C(=O)N([C@H](C)CO)C[C@H](C)[C@@H](CN(C)Cc1ccc(C(F)(F)F)cc1)OCCCC[C@H](C)O2	SIRT5 inh 25 (no result: FN deposit inh)
C[C@@H]1CN([C@H](C)CO)C(=O)Cc2cc(NC(=O)Nc3ccc(C(F)(F)F)cc3)ccc2O[C@@H]1CN(C)C(=O)NC1CCCCC1	none (no result: SIRT5 inh, FN deposit inh, ARNT-TACC3 inh, DENV2 CPE, FGF22 binding)
COC1CCN(C(=O)CC2C(=O)NCCN2CC(C)(C)C)CC1 (centres undefined)	none (no result: ARNT-TACC3 inh)
C[C@@H]1CCCCO[C@H](CN(C)C(=O)c2ccccc2)[C@H](C)CN([C@@H](C)CO)C(=O)c2cc(NC(=O)Cc3ccccc3)ccc2O1	DENV2 CPE inconclusive (no result: FN deposit inh)
COc1cccc(C(=O)NNC(=O)c2cccc3ccccc23)c1	none (no result: SIRT5 inh, FN deposit inh)
COc1ccccc1N(CC(=O)N1CCCC1)S(=O)(=O)c1ccc(C)cc1	DENV2 CPE 54.4
O=C(CSc1ncnc2sccc12)Nc1ccccc1	FGF22 binding 43
COc1ccc2c3c(n(C)c2c1)[C@H](CO)N(C(C)=O)CC31CN(Cc2cccnc2)C1	none (no result: SIRT5 inh, FN deposit inh, ARNT-TACC3 inh, DENV2 CPE, FGF22 binding)
COC(=O)C[C@H]1C[C@H]2c3cc(N(C)C)ccc3O[C@H]2[C@H](CO)O1	none
CCN(CC)C(=O)c1sc2nc(-c3ccccn3)[nH]c(=O)c2c1C	ARNT-TACC3 inh 61
CS(=O)(=O)Nc1ccc2c(c1)[C@H]1C[C@@H](CC(=O)NCc3ccccn3)O[C@H](CO)[C@H]1O2	none (no result: FN deposit inh)
CCS(=O)(=O)c1nc(S(=O)(=O)c2ccc(Cl)cc2)c(NCc2ccccn2)s1	FGF22 binding 44
O=C(COc1ccc(Cl)cc1Cl)Nc1ccc(CN2CCCCC2)cc1	SIRT5 inh 112 (no result: FN deposit inh)

Bioassay records from PubChem BioAssay.
